In ChEMBL document CHEMBL1123861, “Antitumor agents. 89. Psychorubrin, a new cytotoxic naphthoquinone from Psychotria rubra and its structure-activity relationships” (1987):
Values after ≈ are worked out from the molar mass of the structure shown.

Test system: KB
Test: Evaluated for cytotoxicity in the KB cell culture assay
Assay type: functional
Settings: Homo sapiens, read-out: ED50 (the source's name)
Outline: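 Cytotoxicity screen per NIH protocol. 10^4 tumor cells grown in MEM with 10% fetal calf serum; penicillin and streptomycin given on day 3. Drug tested at 0.1 to 20 µg/mL (N = 4). Viable cells counted by trypan blue exclusion and expressed as % of the 0.05% Tween 80-water control. ED50 estimated from a semi-log plot of concentration vs % viable cells.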

In the case of C/C=C/C1=C(OC(=O)CC)C(=O)c2ccccc2C1=O, the EC50 is reported as 6.5 µg/mL (≈ 24 µM).

O=C1C2=C(OCC=C2)C(=O)c2ccccc21 showed an EC50 of 0.4 µg/mL (≈ 1.88 µM).

For CC(=O)OC1CCC2=C(O1)C(=O)c1ccccc1C2=O (stereo not drawn), the EC50 was 10 µg/mL (≈ 36.7 µM).

Compound COC1CCC2=C(O1)C(=O)c1ccccc1C2=O (stereo not drawn) has an EC50 of 11 µg/mL (≈ 45 µM).

CC(C)=CCC1=C(O)C(=O)c2ccccc2C1=O [LAPACHOL] showed an EC50 of 4.4 µg/mL (≈ 18.2 µM).

In the case of O=C1C2=C(OC(Cl)CC2)C(=O)c2ccccc21 (stereo not drawn), the EC50 is reported as 9.3 µg/mL (≈ 37.4 µM).

O=C1C2=C(OCCC2)C(=O)c2ccccc21 was tested, and the EC50 was 8 µg/mL (≈ 37.3 µM).

C/C=C/C1=C(OC(C)=O)C(=O)c2ccccc2C1=O showed an EC50 of 5.1 µg/mL (≈ 19.9 µM).

C/C=C/C1=C(O)C(=O)c2ccccc2C1=O gave an EC50 of 14 µg/mL (≈ 65.4 µM).

Cc1cc2c(o1)-c1ccccc1C(=O)C2=O was tested, and the EC50 was 0.6 µg/mL (≈ 2.83 µM).

Compound O=C1C2=C(OC(O)CC2)C(=O)c2ccccc21 (stereo not drawn) has an EC50 of 20 µg/mL (≈ 86.9 µM).

In the case of O=C1C2=C(CC(O)OC2)C(=O)c2ccccc21 (stereo not drawn), the EC50 is reported as 3 µg/mL (≈ 13 µM).

Compound CC(O)c1cc2c(o1)C(=O)c1ccccc1C2=O (stereo not drawn) has an EC50 of 2 µg/mL (≈ 8.26 µM).

Compound CC(=O)OC1CC2=C(CO1)C(=O)c1ccccc1C2=O (stereo not drawn) has an EC50 of 5 µg/mL (≈ 18.4 µM).

Cc1cc2c(o1)C(=O)c1ccccc1C2=O was tested, and the EC50 was 0.3 µg/mL (≈ 1.41 µM).

Compound C/C=C/C1=C(OC(=O)c2ccccc2)C(=O)c2ccccc2C1=O has an EC50 of 5.1 µg/mL (≈ 16 µM).

For CC(=O)c1cc2c(o1)C(=O)c1ccccc1C2=O [NAPABUCASIN], the EC50 was 1 µg/mL (≈ 4.16 µM).

For C=C/C=C1/C(=O)C(=O)c2ccccc2C1=O, the EC50 was 0.4 µg/mL (≈ 1.88 µM).
